Hits are enriched below; roughly 3% of the tested compounds scored in any of these assays.
MC4R antagonist – antagonists of human melanocortin 4 receptor (MC4R); P32245; MC4R-expressing cells, MTII-stimulated cAMP, LANCE TR-FRET; inhibition, % at 6.5 µM; 0.48% of 360,000 active;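 active = inhibition above its plate's cutoff, the mean of tested wells on that plate plus 3 SD, cut at about 29% in these data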
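Test system: U2OS cells stably expressing human melanocortin 4 receptor (MC4R); also added: Melanotan II challenge; compound: 6.5 µM single dose; timing: 30-min compound preincubation, 1-h Melanotan II challenge, 1-h detection, room temperature; signal: Eu-cAMP/anti-cAMP TR-FRET, emission 671 nm; repeats: one well per compound, no replicates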
ABHD5 PLIN5 PPI – ABHD5-PLIN5 protein interaction inhibition; Q00G26+Q8WTS1; Split G. princeps luciferase complementation, luminescence, 4 h; inhibition, % at 4 µM; 0.78% of 360,000 active; AID 602281;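 active = inhibition above the mean inhibition across every tested compound plus 3 SD, cut at about 22% in these data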
MC4R barr agon – agonists of human melanocortin 4 receptor (MC4R) beta-arrestin. 0.98% of 360,000 active. activation, % at 8.9 µM. AID 540308. P32245. U2OS MC4R beta-arrestin complementation, luminescence; percent of melanotan II response, DMSO zero;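 active = activation above a per-plate cutoff, the mean activation of sample wells on that plate plus 3 SD, cut at about 8% in these data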
B2AR ag – activates human beta-2 adrenergic receptor causing internalization | P07550 | Am2.2-beta2AR cells, FAP receptor internalization, flow cytometry | response, % (concentration not given with the values) | 0.43% of 340,000 active;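 active = response above a set limit, near 3 SD of response in nonfluorescent compounds, cut at about 42% in these data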
Target sequence (P07550 whole entry, looked up): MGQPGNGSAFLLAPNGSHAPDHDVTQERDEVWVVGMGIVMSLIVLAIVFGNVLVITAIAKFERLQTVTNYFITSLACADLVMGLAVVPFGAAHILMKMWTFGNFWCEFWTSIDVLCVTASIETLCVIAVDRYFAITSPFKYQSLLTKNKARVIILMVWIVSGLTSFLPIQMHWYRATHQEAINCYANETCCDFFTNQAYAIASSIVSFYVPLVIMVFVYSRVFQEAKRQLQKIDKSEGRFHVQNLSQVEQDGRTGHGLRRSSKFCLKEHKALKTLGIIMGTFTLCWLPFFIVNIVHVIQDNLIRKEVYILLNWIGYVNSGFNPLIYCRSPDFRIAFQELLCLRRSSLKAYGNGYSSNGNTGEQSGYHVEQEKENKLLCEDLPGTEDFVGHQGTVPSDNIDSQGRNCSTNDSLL
PfG6PD inh – PfG6PD (Plasmodium falciparum) enzyme inhibition; PfGluPho enzyme, NADPH resazurin-diaphorase fluorescence; inhibition, % at 20 µM; 0.78% of 350,000 active; AID 504690;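 active = inhibition reaching at least a set limit at 20 µM in the primary screen, cut at about 59% in these data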
ABHD5 PLIN5 conf – ABHD5-PLIN5 interaction inhibition, confirmed; 67% of 2,200 active; AID 651612; biochemical ABHD5-PLIN5 interaction, luminescence; shares compounds with ABHD5 PLIN5 PPI; inhibition, % at 4 µM; in the data active = inhibition above about 23%
HNF4 counter – HNF4 split-luciferase signal hit, counter-screen; HNF4 dimerization, luminescence, biochemical; shares compounds with ABHD5 PLIN5 PPI; inhibition, % at 4 µM; AID 651674; 77% of 2,200 active;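 active = mean inhibition across replicate wells exceeding the computed hit threshold, cut at about 13% in these data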;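 note: light from luciferase halves that rejoin when HNF4 fusion proteins dimerize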
A number is an active result; . = inactive; / = no result given.

SMILES	MC4R antagonist	ABHD5 PLIN5 PPI	MC4R barr agon	B2AR ag	PfG6PD inh	ABHD5 PLIN5 conf	HNF4 counter
CN1CCN([C@H]2CS(=O)(=O)N[C@@H]2COCc2ccccc2)CC1	/	.	/	/	/	/	/
C=CCN1CCC(=O)C(C(=O)OCC)=C1C(=O)OCC	.	.	.	.	.	/	/
COc1ccc(-n2c(CN3CCN(Cc4ccccc4)CC3)nc3ccc([N+](=O)[O-])cc3c2=O)c(OC)c1	.	.	.	.	.	/	/
CCCCCNC(=O)C(c1cccc2ccccc12)n1c(=O)c(-c2ccco2)nc2ccccc21 (configuration not stated)	/	84.2	/	/	/	82.0	35.4
COc1ccc(Cl)cc1Cn1c(C)c(C(=O)NCc2ccc3c(c2)OCCO3)sc1=O	.	.	.	/	/	/	/
CCOC(=O)c1c(NC(=O)/C=C/C(=O)O)sc(C)c1-c1ccc(C)c(C)c1	.	24.6	.	.	.	.	.
O=C(O)c1ccccc1Nc1cc(Cl)c2nonc2c1[N+](=O)[O-]	.	29	.	.	.	80	95
O=C(NCc1ccco1)c1cnn2c(C(F)(F)F)cc(-c3cccs3)nc12	.	24.0	.	.	.	24.7	46.7
Cc1cccc(-c2nnn3c2nc(NCCc2ccc(S(N)(=O)=O)cc2)c2ccccc23)c1	.	.	.	.	.	/	/
COc1ccc(/C=C/C(=O)c2ccc(C(=O)/C=C/c3ccc(OC)c(OC)c3)cc2)cc1OC	.	55.1	.	.	.	98.0	90.8
COc1cc(OC)c(C(=O)/C=C/c2ccccc2)c(O)c1O	.	38.6	.	.	.	49.6	38.3
COc1ccc(C(=O)/C=C/c2ccccc2)c(O)c1	.	29.7	.	.	.	65.5	47.2
COC(=O)c1ccc(/C=C/C(=O)c2ccc(OC)c(OC)c2)cc1	.	32.9	.	.	.	65.6	60.7
Cn1cnc([N+](=O)[O-])c1S(=O)(=O)Oc1cccc2ccccc12	.	76.3	.	.	.	76.0	105.9
COC(=O)C/C=N/N=C1/NC(=O)/C(=C/C(=O)O)S1	.	25.8	.	.	.	.	19.4
COC(=O)[C@H](C)NC(=O)Nc1ccc(S(N)(=O)=O)cc1	.	.	.	.	.	/	/
Cc1cc(SCC(=O)NC(=O)NCc2ccco2)nc2c(C)cccc12	.	40	.	.	.	27	38
CCCCCNC(=O)C(c1ccc(C(F)(F)F)cc1)n1c(=O)c(-c2ccco2)nc2ccccc21 (configuration not stated)	/	83.0	/	/	/	46.6	.
CCOc1ccc(NS(=O)(=O)c2cc(C(=O)N3CCN(c4ccccc4O)CC3)ccc2Cl)cc1	.	.	.	.	.	/	/
Cc1nc([N+](=O)[O-])c(Sc2nc3ccc([N+](=O)[O-])cc3[nH]2)n1Cc1ccccc1	.	27.7	.	.	.	45.4	37.6
COC(=O)c1cc(C(=O)OCC(=O)N(C)c2ccccc2)cc([N+](=O)[O-])c1	.	.	.	.	.	/	/
O=C1CCCCCCCCCC/C(=N\O)CCCO1	.	92.1	.	.	.	.	.
O=C(O)COCC(=O)Nc1ccc(-n2cnnn2)cc1	.	.	.	.	.	/	/
O=C1CCN(Cc2ccc(O)cc2)CCN1[C@H](CO)c1ccccc1	.	47.4	.	.	.	.	14.8
N#Cc1ccc(CN2CCN(C(=O)c3ccc(S(=O)(=O)NCc4ccco4)cc3)CC2)cc1	.	.	.	.	.	/	/
CCCC/C(C)=N/NC(=O)CN(c1ccc(Br)cc1)S(=O)(=O)c1ccccc1	.	.	.	.	.	/	/
CC(=O)C1=C(c2cccc([N+](=O)[O-])c2)N(C(C)=O)n2c(C)nnc2S1	.	61.4	.	.	.	82.5	47.3
CS(=O)(=O)c1ccc(Cl)c(NC(=O)CCN2C(=O)NC3(CCCC3)C2=O)c1	.	.	.	.	.	/	/
Cc1ccc2[nH]c(C(=O)N3CCC(C(N)=O)CC3)cc2c1	.	.	.	.	.	/	/
